Active and inactive are the calls of the source. No cut-off for these calls is given here.
Tests used:
[1] = Chemical stability of the compound in phosphate buffer at pH 7.3; type: physicochemical
[2] = Half life of the compound in phosphate buffer at pH 7.3; type: physicochemical
[3] = Cellular uptake in human OVCAR3 cell cytoplasm assessed as per 10^3 cells after 1 hr by gamma counting; type: ADME, cell-based; details: ovcar-3, 1 h
Procedure, shortened: (§1)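 OVCAR-3 cells incubated 1 h with 55.5 (0.04) kBq/mL 125I-labelled agent (diastereomer mixtures or resolved slow isomers); fractionated either immediately or after 24 h further growth in fresh nonradioactive medium; 125I in cytoplasm and nucleus counted as cpm/10^3 cells with std dev.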

[4] = Cellular uptake in human OVCAR3 cell cytoplasm assessed as per 10^3 cells after 24 hrs by gamma counting; type: ADME, cell-based; details: ovcar-3, 24 h; procedure, shortened: as §1
[5] = Cellular uptake in human OVCAR3 cell nucleus assessed as per 10^3 cells after 1 hr by gamma counting; type: ADME, cell-based; details: ovcar-3, 1 h; procedure, shortened: as §1
[6] = Cellular uptake in human OVCAR3 cell nucleus assessed as per 10^3 cells after 24 hrs by gamma counting; type: ADME, cell-based; details: ovcar-3, 24 h; procedure, shortened: as §1
[7] = target: Cholinesterase (Homo sapiens, UniProt P06276); assay: Inhibition of human BChE after 30 mins by microplate reader method
Cholinesterase, sequence (P06276 whole entry): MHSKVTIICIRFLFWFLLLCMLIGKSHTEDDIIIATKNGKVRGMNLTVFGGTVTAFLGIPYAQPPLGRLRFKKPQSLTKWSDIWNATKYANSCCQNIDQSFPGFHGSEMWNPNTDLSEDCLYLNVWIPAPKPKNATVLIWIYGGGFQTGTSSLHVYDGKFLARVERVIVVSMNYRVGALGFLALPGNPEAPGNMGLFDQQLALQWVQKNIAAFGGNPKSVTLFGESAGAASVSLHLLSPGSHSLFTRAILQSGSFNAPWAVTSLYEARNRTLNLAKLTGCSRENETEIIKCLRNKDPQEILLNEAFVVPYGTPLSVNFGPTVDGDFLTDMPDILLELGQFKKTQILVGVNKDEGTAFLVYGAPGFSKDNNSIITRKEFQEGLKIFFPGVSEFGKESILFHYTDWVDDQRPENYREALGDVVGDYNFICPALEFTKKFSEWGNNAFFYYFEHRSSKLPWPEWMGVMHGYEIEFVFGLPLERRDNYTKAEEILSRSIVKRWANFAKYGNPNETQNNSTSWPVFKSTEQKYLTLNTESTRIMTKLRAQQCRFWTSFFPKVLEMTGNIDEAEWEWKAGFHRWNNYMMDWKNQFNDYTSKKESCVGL

[8] = Cellular uptake in human OVCAR3 cytoplasm at 55.5 kBq/mL incubated for 1 hr followed by compound wash out measured after 24 hrs by gamma counting; type: ADME, cell-based; details: ovcar-3, 1 h; procedure, shortened: as §1
[9] = test system: U-87MG ATCC; assay: Cytotoxicity against human U87MG cells at 4.76 kBq/mL assessed as cell survival incubated for 1 hr followed by compound wash out measured after 24 hrs by clonogenic assay; type: functional, cell-based; details: tested as the 125I-labelled form
Procedure, shortened: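 U-87 MG cells treated 1 h with 4.76 kBq/mL 125I agent, then plated immediately or grown 24 h in fresh medium before clonogenic assay; surviving fraction relative to untreated control colonies.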

Cc1cccc2c1OP(=O)(OC[C@H]1O[C@@H](n3cc([125I])c(=O)[nH]c3=O)C[C@@H]1O)OC2 (stereo in doubt; form 2)
K [1]: 4.63 ×10⁻⁴ /min
t1/2 [2]: 25 h
Drug uptake ([3]; 1 h): 13 cpm
Drug uptake ([4]; 24 h): 1.8 cpm
Drug uptake ([5]; 1 h): 5.4 cpm
Drug uptake ([6]; 24 h): 29.3 cpm

O=c1[nH]c(=O)n([C@H]2C[C@H](OP3(=O)OCc4ccccc4O3)[C@@H](COP3(=O)OCc4ccccc4O3)O2)cc1[125I] (stereo partly drawn)
Drug uptake [3]: 97.6 cpm
Drug uptake [4]: 37.3 cpm
Drug uptake [5]: 6.4 cpm
Drug uptake [6]: 18.1 cpm

CC(C)(C)c1cc(C(C)(C)C)c2c(c1F)COP(=O)(OC[C@H]1O[C@@H](n3cc(I)c(=O)[nH]c3=O)C[C@@H]1F)O2 (stereo in doubt; form 2)
K [1]: 2.22 ×10⁻⁴ /min
t1/2 [2]: 52 h
IC50 [7]: 0.0198 µM

O=c1[nH]c(=O)n([C@H]2C[C@H](O)[C@@H](COP3(=O)OCc4ccccc4O3)O2)cc1[125I] (stereo in doubt; 6b)
Drug uptake ([3]; 1 h): 20.2 cpm
Drug uptake ([4]; 24 h): 7.3 cpm
Drug uptake ([5]; 1 h): 5.7 cpm
Drug uptake ([6]; 24 h): 39.4 cpm
Drug uptake [8]: Active

CC(C)(C)c1cc(C(C)(C)C)c2c(c1F)COP(=O)(OC[C@H]1O[C@@H](n3cc(I)c(=O)[nH]c3=O)C[C@@H]1F)O2 (stereo in doubt)
Activity [9]: inactive

O=c1[nH]c(=O)n([C@H]2C[C@H](O)[C@@H](COP3(=O)OCc4ccccc4O3)O2)cc1I (stereo in doubt; form 2)
IC50 [7]: 0.0092 µM

O=c1[nH]c(=O)n([C@H]2C[C@H](OP3(=O)OCc4ccccc4O3)[C@@H](CO)O2)cc1[125I] (stereo partly drawn)
Drug uptake [3]: 7.2 cpm
Drug uptake [4]: 2.7 cpm
Drug uptake [5]: 2.1 cpm
Drug uptake [6]: 30.2 cpm

CC(C)(C)c1cc(C(C)(C)C)c2c(c1F)COP(=O)(O[C@H]1C[C@H](n3cc([125I])c(=O)[nH]c3=O)O[C@@H]1CO)O2 (stereo partly drawn)
Drug uptake [3]: 62.5 cpm
Drug uptake [4]: 2.7 cpm
Drug uptake [5]: 4.3 cpm
Drug uptake [6]: 66.7 cpm

Cc1cn([C@H]2C[C@H](F)[C@@H](COP3(=O)OCc4c(F)c(C(C)(C)C)cc(C(C)(C)C)c4O3)O2)c(=O)[nH]c1=O (stereo in doubt; form 1)
IC50 [7]: 0.203 µM

O=c1[nH]c(=O)n([C@H]2C[C@H](OP3(=O)OCc4ccccc4O3)[C@@H](CO)O2)cc1I (stereo in doubt; form 1)
K [1]: 2.05 ×10⁻³ /min
t1/2 [2]: 5.3 h

Cc1cccc2c1OP(=O)(OC[C@H]1O[C@@H](n3cc([125I])c(=O)[nH]c3=O)C[C@@H]1OP1(=O)OCc3cccc(C)c3O1)OC2 (stereo partly drawn)
Drug uptake [3]: 97.1 cpm
Drug uptake [4]: 13.4 cpm
Drug uptake [5]: 6 cpm
Drug uptake [6]: 24.5 cpm

O=c1[nH]c(=O)n([C@H]2C[C@H](OP3(=O)OCc4ccccc4O3)[C@@H](CO)O2)cc1I (stereo in doubt; form 2)
K [1]: 1.64 ×10⁻³ /min
t1/2 [2]: 7.1 h

CC(C)(C)c1cc(C(C)(C)C)c2c(c1F)COP(=O)(OC[C@H]1O[C@@H](n3cc([125I])c(=O)[nH]c3=O)C[C@@H]1F)O2 (stereo in doubt; form 2)
K [1]: 2.24 ×10⁻⁴ /min
t1/2 [2]: 51.5 h

CC(C)(C)c1cc(C(C)(C)C)c2c(c1F)COP(=O)(OC[C@H]1O[C@@H](n3cc(I)c(=O)[nH]c3=O)C[C@@H]1F)O2 (stereo in doubt; form 1)
K [1]: 2.92 ×10⁻⁴ /min
t1/2 [2]: 39.6 h
IC50 [7]: 0.549 µM

Cc1cccc2c1OP(=O)(OC[C@H]1O[C@@H](n3cc(I)c(=O)[nH]c3=O)C[C@@H]1O)OC2 (stereo in doubt; form 1)
IC50 [7]: > 7000 µM

CC(C)(C)c1cc(C(C)(C)C)c2c(c1F)COP(=O)(OC[C@H]1O[C@@H](n3cc(I)c(=O)[nH]c3=O)C[C@@H]1O)O2 (stereo in doubt; form 2)
K [1]: 1.88 ×10⁻⁴ /min
t1/2 [2]: 61.5 h
IC50 [7]: 0.0501 µM

Cc1cccc2c1OP(=O)(O[C@H]1C[C@H](n3cc(I)c(=O)[nH]c3=O)O[C@@H]1CO)OC2 (stereo in doubt; form 1)
K [1]: 9.46 ×10⁻⁴ /min
t1/2 [2]: 12.2 h

— ChEMBL document CHEMBL2146438, “Radiolabeled cyclosaligenyl monophosphates of 5-iodo-2'-deoxyuridine, 5-iodo-3'-fluoro-2',3'-dideoxyuridine, and 3'-fluorothymidine for molecular radiotherapy of cancer: synthesis and biological evaluation” (J Med Chem, 2012)
